# Laboratory results taken from ChEMBL document CHEMBL1132171, “Synthesis and antitumor activity of novel thioester derivatives of leinamycin” (J Med Chem, 1999).
# Tests used:
# [1] = Half-life determined by HPLC ([…]); assay type: ADME
# How it was run: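 Stability read by HPLC at 330 nm. Compound at 20 μg/mL in pH 7 phosphate buffer/acetonitrile (4:1), 37 °C, half-life derived.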
# HeLa = test: In vitro antiproliferative activity against HeLa S3 cells; assay type: functional, cell-based; settings: Homo sapiens
# How it was run: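 HeLa S3 cells precultured 24 h in 96-well plates, then exposed to compound for 72 h. Growth inhibition read on day 4 by neutral red dye uptake.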
# Mus musculus [2] = test: Optimal dose for in vivo antitumor activity against sarcoma 180 infected mice; assay type: functional
# How it was run: (§1)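 ddY mice given sarcoma 180 cells in the axillary region on day 0. Single iv dose on day 1. Tumor volume expressed as treated/control ratio. Optimal dose reported.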
# Mus musculus [3] = test: In vivo antitumor activity against sarcoma 180 infected mice was determined as treated versus control of tumor volume; assay type: functional; how it was run: as §1
half-life [1],IC50 (HeLa),Structure (SMILES),OD (Mus musculus [2]),T/C (Mus musculus [3])
> 24 h,1300 nM,CCOC(=O)CSC(=O)[C@](C)(O)[C@@]12CC/C(C)=C/[C@@H](O)C(=O)/C=C/C=Cc3csc(n3)[C@@H](C)N(C(=O)C1)[S+]2[O-] (stereo not given in full),16 mg/kg,0.98
24 h,3.9 nM,CC(=O)O[C@@H]1/C=C(\C)CC[C@]2([C@@](C)(O)C(=O)SCc3oc(=O)oc3C)CC(=O)N([C@H](C)c3nc(cs3)C=C/C=C/C1=O)[S+]2[O-] (stereo not given in full),2 mg/kg,0.38
18 h,1.4 nM,COC1(O[C@@H]2/C=C(\C)CC[C@]3([C@@](C)(O)C(=O)SCc4oc(=O)oc4C)CC(=O)N([C@H](C)c4nc(cs4)/C=C/C=C/C2=O)[S+]3[O-])CCOCC1 (stereo not given in full),8 mg/kg,0.25
24 h,0.17 nM,COCO[C@@H]1/C=C(\C)CC[C@]2([C@@](C)(O)C(=O)SCc3oc(=O)oc3C)CC(=O)N([C@H](C)c3nc(cs3)C=C/C=C/C1=O)[S+]2[O-] (stereo not given in full),2 mg/kg,0.58
18 h,830 nM,CSC(=O)[C@](C)(O)[C@@]12CC/C(C)=C/[C@@H](O)C(=O)/C=C/C=Cc3csc(n3)[C@@H](C)N(C(=O)C1)[S+]2[O-] (stereo not given in full),16 mg/kg,0.94

Structure (SMILES),half-life [1],IC50 (HeLa),OD (Mus musculus [2]),T/C (Mus musculus [3])
C/C1=C\[C@@H](O)C(=O)/C=C/C=Cc2csc(n2)[C@@H](C)N2C(=O)C[C@@]([C@@](C)(O)C(=O)SCc3oc(=O)oc3C)(CC1)[S+]2[O-] (stereo not given in full),16 h,4.6 nM,2 mg/kg,0.67
C/C1=C\[C@@H](O[C@H]2CCCCO2)C(=O)/C=C/C=C/c2csc(n2)[C@@H](C)N2C(=O)C[C@@]([C@@](C)(O)C(=O)SCc3oc(=O)oc3C)(CC1)[S+]2[O-] (stereo not given in full),30 h,2.4 nM,8 mg/kg,0.63
C/C1=C\[C@@H](O[C@@H]2CCCCO2)C(=O)/C=C/C=C/c2csc(n2)[C@@H](C)N2C(=O)C[C@@]([C@@](C)(O)C(=O)SCc3oc(=O)oc3C)(CC1)[S+]2[O-] (stereo not given in full),30 h,0.67 nM,8 mg/kg,0.26
C/C1=C\[C@@H](O)C(=O)/C=C/C=C\c2csc(n2)[C@@H](C)NC(=O)C[C@@]2(CC1)[S+]([O-])SC(=O)[C@]2(C)O (stereo not given in full) [LEINAMYCIN],6 h,,2 mg/kg,0.49
